From ChEMBL document CHEMBL1140117, “Structure-activity relationship studies for the peptide portion of the bladder epithelial cell antiproliferative factor from interstitial cystitis patients” (2008)
Residues, ends and D or L forms follow the SMILES beside them. *: point of attachment. X1 = CC(=O)N[C@@H]1[C@@H](O[C@@H]2O[C@H](CO)[C@H](O)[C@H](O)[C@H]2O)[C@@H](O)[C@@H](CO)O[C@@H]1*

Assay: Antiproliferative activity against human bladder epithelial cells assessed as inhibition of [3H]thymidine incorporation after 48 hrs relative to as-APF
Assay type: functional, Epithelial cell
Parameters: scale not given: the % may be the effect or the level left
In short: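 Primary normal human bladder epithelial cells, explanted from cystoscopy biopsies, plated at 1.5 × 10⁴ cells/well in MEM with 10% heat-inactivated FBS. Congeners dissolved in acetonitrile/water (1:1), added in serum-free MEM in 10-fold dilutions up to the 25 µM assay cutoff. Incubated 48 h at 37 °C, 5% CO₂. ³H-thymidine uptake counted on filters. Activity expressed relative to the standard control run on each plate. Triplicates, at least two runs, ANOVA.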

First: CC(=O)N[C@H]1[C@@H](O[C@H](C)[C@H](N)C(=O)N[C@H](C(=O)N2CCC[C@H]2C(=O)N[C@@H](C)C(=O)N[C@@H](C)C(=O)N[C@H](C(=O)N[C@H](C(=O)N[C@H](C(=O)O)C(C)C)C(C)C)C(C)C)C(C)C)O[C@H](CO)[C@H](O)[C@@H]1O[C@@H]1O[C@H](CO)[C@H](O)[C@H](O)[C@H]1O (H-T(X1)VPAAVVV-OH)
Second: CC(=O)N[C@H]1[C@@H](O[C@H](C)[C@H](N)C(=O)N[C@H](C(=O)N2CCC[C@H]2C(=O)N[C@@H](C)C(=O)N[C@@H](C)C(=O)N[C@H](C(=O)N[C@H](C(=O)N[C@H](C(=O)N[C@@H](CC(C)C)C(=O)O)C(C)C)C(C)C)C(C)C)C(C)C)O[C@H](CO)[C@H](O)[C@@H]1O[C@@H]1O[C@H](CO)[C@H](O)[C@H](O)[C@H]1O (H-T(X1)VPAAVVVL-OH)
The Activity of the first is higher: 100% for the first, 0.01% for the second.

`CC(=O)N[C@H]1[C@@H](O[C@H](C)[C@H](NC(=O)[C@@H](N)Cc2ccc(O)cc2)C(=O)N[C@H](C(=O)N2CCC[C@H]2C(=O)N[C@@H](C)C(=O)N[C@@H](C)C(=O)N[C@H](C(=O)N[C@H](C(=O)N[C@H](C(=O)N[C@@H](C)C(=O)O)C(C)C)C(C)C)C(C)C)C(C)C)O[C@H](CO)[C@H](O)[C@@H]1O[C@@H]1O[C@H](CO)[C@H](O)[C@H](O)[C@H]1O` (H-YT(X1)VPAAVVVA-OH) and `CC(=O)N[C@H]1[C@@H](O[C@H](C)[C@H](N)C(=O)N[C@H](C(=O)N2CCC[C@H]2C(=O)N[C@@H](C)C(=O)N[C@@H](C)C(=O)N[C@H](C(=O)N[C@H](C(=O)N[C@H](C(=O)N[C@@H](C)C(=O)N[C@@H](CS)C(=O)O)C(C)C)C(C)C)C(C)C)C(C)C)O[C@H](CO)[C@H](O)[C@@H]1O[C@@H]1O[C@H](CO)[C@H](O)[C@H](O)[C@H]1O` (H-T(X1)VPAAVVVAC-OH) are the same in Activity: 1% for the first, 1% for the second.

Compared with `CC(=O)N[C@H]1[C@@H](O[C@H](C)[C@H](N)C(=O)N[C@H](C(=O)N2CCC[C@H]2C(=O)N[C@@H](C)C(=O)N[C@@H](CO)C(=O)N[C@H](C(=O)N[C@H](C(=O)N[C@H](C(=O)N[C@@H](CO)C(=O)O)C(C)C)C(C)C)C(C)C)C(C)C)O[C@H](CO)[C@H](O)[C@@H]1O[C@@H]1O[C@H](CO)[C@H](O)[C@H](O)[C@H]1O` (H-T(X1)VPASVVVS-OH), `CC(=O)N[C@H]1[C@@H](O[C@H](C)[C@H](N)C(=O)N[C@H](C(=O)N2CCC[C@H]2C(=O)N[C@@H](C)C(=O)N[C@@H](C)C(=O)N[C@@H](C)C(=O)N[C@@H](C)C(=O)N[C@@H](C)C(=O)N[C@@H](C)C(=O)O)C(C)C)O[C@H](CO)[C@H](O)[C@@H]1O[C@@H]1O[C@H](CO)[C@H](O)[C@H](O)[C@H]1O` (H-T(X1)VPAAAAAA-OH) is higher in Activity: 0.2% for the first, 1% for the second.

Molecule `CC(=O)N[C@H]1[C@@H](O[C@H](C)[C@H](N)C(=O)N[C@H](C(=O)N[C@@H](C)C(=O)N[C@@H](C)C(=O)N[C@@H](C)C(=O)N[C@H](C(=O)N[C@H](C(=O)N[C@H](C(=O)N[C@@H](C)C(=O)O)C(C)C)C(C)C)C(C)C)C(C)C)O[C@H](CO)[C@H](O)[C@@H]1O[C@@H]1O[C@H](CO)[C@H](O)[C@H](O)[C@H]1O` (H-T(X1)VAAAVVVA-OH) has an Activity of 0.3%.
